# Reference: ChEMBL document CHEMBL1122437, “beta 1-selective adrenoceptor antagonists. 1. Synthesis and beta-adrenergic blocking activity of a series of binary (aryloxy)propanolamines” (1983)
# Activity calls are given as the source filed them. No cut-off for these calls is given here.
# How the values were obtained:
# Rattus norvegicus [1] = assay: Beta-1-adrenoceptor blockade measured as inhibition of tachycardia caused by isoprenaline in anesthetized rats when administered intravenously; format: functional; conditions: iv
# In short: (§1)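 Anesthetized rats with a catheterized carotid artery for blood pressure. Heart rate was taken from the pulse signal by cardiotachometer. Tachycardia to isoprenaline (0.2 µg kg-1 iv) was recorded before and after accumulative iv doses of antagonist (0.1 mL 100 g-1). The value is the iv dose giving 50% reduction of the isoprenaline tachycardia.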
# [2] = target: Beta-1 adrenergic receptor (Cavia porcellus) (UniProt B0FL73)
# Rattus norvegicus [3] = organism: Rattus norvegicus; assay: Ratio of rat Beta-2 to Beta-1 adrenoceptor antagonism; format: functional
# In short: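 Anesthetized, carotid-cannulated rats were given isoprenaline (0.2 µg kg-1 iv) before and after accumulative iv antagonist doses. The β1 value is the iv dose halving the tachycardia, read by cardiotachometer from the pulse. The β2 value is the iv dose halving the depressor response. The ratio compares these two doses.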
# [4] = target: Beta-2 adrenergic receptor (Cavia porcellus) (UniProt Q8K4Z4)
# [5] = target: Beta-1 adrenergic receptor (Rattus norvegicus) (UniProt P18090); assay: Beta-1 adrenergic receptor blockade measured as inhibition of tachycardia caused by isoprenaline in anesthetized rats when administered intravenously; format: functional; in short: as §1
# [6] = target: Beta-1 adrenergic receptor (Rattus norvegicus) (UniProt P18090); assay: Beta-1 adrenergic receptor blockade measured as inhibition of tachycardia caused by isoprenaline in anesthetized rats when administered intravenously; inactive; format: functional; in short: as §1
# [7] = target: Beta-2 adrenergic receptor (Rattus norvegicus) (UniProt P10608)
# Beta-2 adrenergic receptor (Rattus norvegicus), sequence (P10608 whole entry, looked up): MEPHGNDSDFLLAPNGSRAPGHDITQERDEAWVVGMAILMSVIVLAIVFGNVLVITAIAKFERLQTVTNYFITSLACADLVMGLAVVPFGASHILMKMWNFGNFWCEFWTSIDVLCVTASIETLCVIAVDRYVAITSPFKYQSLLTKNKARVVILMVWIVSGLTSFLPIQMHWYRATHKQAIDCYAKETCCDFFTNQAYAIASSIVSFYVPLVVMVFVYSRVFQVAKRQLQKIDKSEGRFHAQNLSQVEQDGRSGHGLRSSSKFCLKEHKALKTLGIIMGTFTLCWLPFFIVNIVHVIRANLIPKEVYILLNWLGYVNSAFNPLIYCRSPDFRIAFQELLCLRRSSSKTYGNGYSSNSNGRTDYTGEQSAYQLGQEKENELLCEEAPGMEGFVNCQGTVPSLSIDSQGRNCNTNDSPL
# Beta-2 adrenergic receptor (Cavia porcellus), sequence (Q8K4Z4 whole entry, looked up): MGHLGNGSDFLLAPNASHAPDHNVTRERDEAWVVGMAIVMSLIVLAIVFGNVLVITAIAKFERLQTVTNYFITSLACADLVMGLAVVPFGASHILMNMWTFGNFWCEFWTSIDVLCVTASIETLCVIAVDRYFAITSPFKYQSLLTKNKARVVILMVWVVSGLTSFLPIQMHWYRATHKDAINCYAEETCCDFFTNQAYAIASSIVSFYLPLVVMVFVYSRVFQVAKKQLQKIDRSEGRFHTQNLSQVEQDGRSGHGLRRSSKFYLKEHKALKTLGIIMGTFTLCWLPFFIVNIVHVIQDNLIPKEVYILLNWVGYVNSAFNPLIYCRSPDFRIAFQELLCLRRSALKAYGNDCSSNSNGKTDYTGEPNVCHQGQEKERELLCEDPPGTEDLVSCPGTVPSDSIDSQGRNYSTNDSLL
# Beta-1 adrenergic receptor (Rattus norvegicus), sequence (P18090 whole entry, looked up): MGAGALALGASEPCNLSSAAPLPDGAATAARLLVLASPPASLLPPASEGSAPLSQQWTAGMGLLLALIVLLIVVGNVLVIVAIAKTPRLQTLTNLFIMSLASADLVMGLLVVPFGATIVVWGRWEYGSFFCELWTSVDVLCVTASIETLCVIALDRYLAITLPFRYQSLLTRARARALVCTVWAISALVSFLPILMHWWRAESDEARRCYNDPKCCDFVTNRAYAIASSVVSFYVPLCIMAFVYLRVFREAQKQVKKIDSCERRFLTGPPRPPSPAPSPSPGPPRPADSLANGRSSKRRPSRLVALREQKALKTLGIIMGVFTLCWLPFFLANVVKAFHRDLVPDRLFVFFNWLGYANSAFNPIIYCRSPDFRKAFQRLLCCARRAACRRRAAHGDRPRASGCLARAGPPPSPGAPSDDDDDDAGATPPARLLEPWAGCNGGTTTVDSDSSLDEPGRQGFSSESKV
# Beta-1 adrenergic receptor (Cavia porcellus), sequence (B0FL73 1-467): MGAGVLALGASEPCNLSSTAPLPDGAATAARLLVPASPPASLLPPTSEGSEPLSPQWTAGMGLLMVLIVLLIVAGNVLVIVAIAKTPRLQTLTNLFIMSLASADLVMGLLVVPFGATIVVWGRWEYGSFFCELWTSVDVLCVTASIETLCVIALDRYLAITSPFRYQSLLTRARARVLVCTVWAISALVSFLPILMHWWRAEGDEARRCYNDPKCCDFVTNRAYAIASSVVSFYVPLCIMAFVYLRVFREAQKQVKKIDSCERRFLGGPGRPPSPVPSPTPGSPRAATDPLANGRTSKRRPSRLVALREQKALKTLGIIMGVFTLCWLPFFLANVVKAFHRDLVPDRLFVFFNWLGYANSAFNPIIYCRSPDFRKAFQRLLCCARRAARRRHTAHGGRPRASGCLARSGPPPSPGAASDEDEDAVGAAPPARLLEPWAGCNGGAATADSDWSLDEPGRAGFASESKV
Affinity constant [2],Affinity constant [4],ED50 [5],ED50 [6],ED50 [7],Compound,ED50 (Rattus norvegicus [1]),Ratio (Rattus norvegicus [3])
0.003 µM,0.4 µM,,,,CC(C)NC[C@@H](O)COc1ccccc1OCCCCCCOc1ccccc1OC[C@@H](O)CNC(C)C,0.399 mg/kg,0.13
1 µM,0.031 µM,,,,CC(C)NC[C@H](O)COc1cccc(OCCOCCOc2cccc(OC[C@@H](O)CNC(C)C)c2)c1,,
2.5 µM,0.42 µM,,,,CC(C)NC[C@H](O)COc1ccc(OCCCCCCCCCCCCCCCCCCCCOc2ccc(OC[C@@H](O)CNC(C)C)cc2)cc1,,
0.65 µM,4.4e-05 µM,,,,CC(C)NC[C@H](O)COc1ccccc1OCC(O)COc1ccccc1OC[C@@H](O)CNC(C)C,0.993 mg/kg,0.045
,,,,,CC(C)NCC(O)COc1cccc2ccccc12 (stereo not given) [PROPRANOLOL],0.143 mg/kg,
0.2 µM,0.24 µM,,,,CC(C)NC[C@H](O)COc1ccc(OCCCOc2ccc(OC[C@@H](O)CNC(C)C)cc2)cc1,1.15 mg/kg,> 1.74
0.2 µM,1 µM,,,,CC(C)NC[C@@H](O)COc1ccccc1OCCCCCCCCCCCCCCOc1ccccc1OC[C@@H](O)CNC(C)C,,
1 µM,0.015 µM,,,,CC(C)NC[C@@H](O)COc1ccccc1OCCCCCCCCCCCCOc1ccccc1OC[C@@H](O)CNC(C)C,,
0.035 µM,0.00064 µM,,,,CC(C)NC[C@H](O)COc1ccccc1OCCCOc1ccccc1OC[C@@H](O)CNC(C)C,0.768 mg/kg,0.22
0.7 µM,0.007 µM,,,,CC(C)NC[C@H](O)COc1cccc(OCCCOc2cccc(OC[C@@H](O)CNC(C)C)c2)c1,0.653 mg/kg,1.56
0.15 µM,0.015 µM,,,,CC(C)NC[C@H](O)COc1ccccc1OCCOCCOc1ccccc1OC[C@@H](O)CNC(C)C,0.384 mg/kg,0.39
1.5 µM,> 10 µM,,,,CC(C)NC[C@@H](O)COc1ccccc1OCCCCCCCCCCCCCCCCCCCCOc1ccccc1OC[C@@H](O)CNC(C)C,,
0.01 µM,0.36 µM,,,,CC(C)NC[C@H](O)COc1ccc(OCCOCCOc2ccc(OC[C@@H](O)CNC(C)C)cc2)cc1,0.052 mg/kg,192
0.01 µM,> 10 µM,,,,CC(C)NC[C@H](O)COc1ccc(OCCCCCCOc2ccc(OC[C@@H](O)CNC(C)C)cc2)cc1,0.776 mg/kg,3.3
2.2 µM,> 10 µM,,,,CC(C)NC[C@H](O)COc1ccc(OCCCCCCCCCCCCCCOc2ccc(OC[C@@H](O)CNC(C)C)cc2)cc1,,
0.055 µM,4e-05 µM,0.029 mg/kg,,,CC(C)NC[C@H](O)COc1ccccc1OCCOCCOCCOCCOc1ccccc1OC[C@@H](O)CNC(C)C,,0.55
0.01 µM,0.03 µM,0.05 mg/kg,,,CC(C)NC[C@H](O)COc1ccc(OCCOCCOCCOc2ccc(OC[C@@H](O)CNC(C)C)cc2)cc1,,185
0.004 µM,0.17 µM,0.491 mg/kg,,,CC(C)NC[C@@H](O)COc1ccccc1OCCCCCCCCCCOc1ccccc1OC[C@@H](O)CNC(C)C,,0.26
0.007 µM,0.046 µM,,,,CC(C)NC[C@@H](O)COc1ccccc1OCCCCCCCCOc1ccccc1OC[C@@H](O)CNC(C)C,,
0.1 µM,0.23 µM,0.282 mg/kg,,,CC(C)NC[C@H](O)COc1ccc(OCCOCCOCCOCCOc2ccc(OC[C@@H](O)CNC(C)C)cc2)cc1,,> 70
0.06 µM,0.00085 µM,0.082 mg/kg,,,CC(C)NC[C@@H](O)COc1ccccc1OCCOCCOCCOc1ccccc1OC[C@@H](O)CNC(C)C,,1.35
0.44 µM,1.5 µM,,,,CC(C)NC[C@H](O)COc1ccc(OCCCCCCCCOc2ccc(OC[C@@H](O)CNC(C)C)cc2)cc1,,
0.1 µM,10 µM,,,,CC(C)NC[C@H](O)COc1ccc(OCCCCCCCCCCCCOc2ccc(OC[C@@H](O)CNC(C)C)cc2)cc1,,
0.022 µM,> 10 µM,,inactive,inactive,CC(C)NC[C@H](O)COc1ccc(OCCCCCCCCCCOc2ccc(OC[C@@H](O)CNC(C)C)cc2)cc1,,
